Compound activity as filed in PubChem.
An excerpt weighted towards active compounds, which were near 2.6% of everything screened.
5-HT1A blocker: blocks the human serotonin 5-HT1a receptor; CHO 5-HT1a Ga15 NFAT-bla reporter, antagonist mode; inhibition, % at 10 µM; 0.68% of 62,000 active; AID 612;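 active = inhibition above the mean of all tested compounds plus 3 SD, cut at about 43% in these data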;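 note: receptor stimulated by 5-CT agonist at 100 nM near EC80; beta-lactamase reporter measured by ratiometric fluorescence of a cleavable substrate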
E coli RNAP: inhibitors of Escherichia coli RNA polymerase | P0A8V2 | E. coli RNA polymerase, fluorescence transcription assay | inhibition, %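 (tested at 10 µM)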 | 0.2% of 62,000 active | AID 559; in the data active = inhibition above about 20%;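 note: 0% = enzyme without compound and 100% = no enzyme blank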
Target sequence (P0A8V2 whole entry, looked up): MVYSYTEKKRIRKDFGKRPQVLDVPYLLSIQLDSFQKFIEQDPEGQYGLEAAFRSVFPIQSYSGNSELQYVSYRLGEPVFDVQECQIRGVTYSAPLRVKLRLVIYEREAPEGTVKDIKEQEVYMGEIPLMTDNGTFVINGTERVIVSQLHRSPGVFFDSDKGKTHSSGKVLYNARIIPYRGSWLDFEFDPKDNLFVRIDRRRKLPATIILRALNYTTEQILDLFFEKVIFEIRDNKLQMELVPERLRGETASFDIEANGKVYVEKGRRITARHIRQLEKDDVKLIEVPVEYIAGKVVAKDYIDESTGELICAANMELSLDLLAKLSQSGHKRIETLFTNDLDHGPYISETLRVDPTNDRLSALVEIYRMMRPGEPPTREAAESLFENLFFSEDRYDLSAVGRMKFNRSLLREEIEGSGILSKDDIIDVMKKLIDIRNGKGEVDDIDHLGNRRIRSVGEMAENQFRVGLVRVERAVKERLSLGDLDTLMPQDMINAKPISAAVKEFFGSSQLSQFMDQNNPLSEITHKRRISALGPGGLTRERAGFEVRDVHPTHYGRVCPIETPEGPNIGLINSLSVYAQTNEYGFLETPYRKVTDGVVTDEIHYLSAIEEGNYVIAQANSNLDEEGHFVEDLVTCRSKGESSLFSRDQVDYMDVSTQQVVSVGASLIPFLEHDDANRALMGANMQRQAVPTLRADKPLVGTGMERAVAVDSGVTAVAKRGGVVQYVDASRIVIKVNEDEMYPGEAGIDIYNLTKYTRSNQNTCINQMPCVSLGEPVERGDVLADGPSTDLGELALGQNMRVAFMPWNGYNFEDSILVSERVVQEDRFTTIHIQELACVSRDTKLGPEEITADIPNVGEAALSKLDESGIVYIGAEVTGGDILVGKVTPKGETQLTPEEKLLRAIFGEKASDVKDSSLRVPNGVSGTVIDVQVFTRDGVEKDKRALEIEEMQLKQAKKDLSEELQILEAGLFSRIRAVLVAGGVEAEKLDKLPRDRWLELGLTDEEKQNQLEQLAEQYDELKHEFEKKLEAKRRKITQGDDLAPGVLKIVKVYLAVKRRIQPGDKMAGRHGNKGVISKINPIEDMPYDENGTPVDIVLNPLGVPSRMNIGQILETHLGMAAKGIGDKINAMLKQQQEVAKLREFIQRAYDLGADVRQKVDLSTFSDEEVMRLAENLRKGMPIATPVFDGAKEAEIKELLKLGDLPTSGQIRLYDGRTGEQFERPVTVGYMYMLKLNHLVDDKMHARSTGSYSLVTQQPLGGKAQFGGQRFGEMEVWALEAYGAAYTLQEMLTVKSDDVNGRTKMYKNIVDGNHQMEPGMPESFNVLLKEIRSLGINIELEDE
S1P3 agonist: agonists of human S1P3 receptor. 0.1% of 60,000 active. AID 373. activation, % at 4.5 µM. S1P3 NFAT-BLA reporter cells, agonism, FRET ratio; relative to 1 µM S1P, basal subtracted;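 active = activation above the screen-wide mean plus 3 SD, cut at about 4.5% in these data, passing the limit was not always enough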
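Assay system: CHO cells stably expressing human S1P3, Gα16 and NFAT-β-lactamase reporter. Timing: overnight plating, 4 h compound 37 °C, 2 h substrate RT. Signal: β-lactamase FRET emission ratio 460/535 nm. Measure: percent activation versus median 1 µM S1P response, basal-subtracted, per plate. Repeats: primary screen single test, confirmation screen in triplicate.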
HTR1E agonist: activates the human 5-HT1E serotonin receptor. P28566. CHO 5-HT1E Ga15 NFAT-bla reporter, FRET; 0% DMSO wells, 100% control agonist wells. activation, % at 6 µM. 0.69% of 65,000 active. AID 574;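 active = activation above a set limit, the screen-wide mean activation plus 3 SD, cut at about 8.5% in these data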;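 note: 100% = positive control agonist at 1 µM giving full maximal response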
HTR1A agonist: activates the human 5-HT1a serotonin receptor; P08908; CHO 5-HT1a Ga15 NFAT-bla reporter, FRET ratio; 0% basal, 100% maximal reference agonist; activation, % at 10 µM; 0.56% of 65,000 active; AID 567;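 active = activation above the screen-wide mean activation plus 3 SD, cut at about 19% in these data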;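 note: 0% = DMSO wells and 100% = 5-CT at EC100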
HTR1E antagonist: blocks the human 5-HT1E serotonin receptor; inhibition, % at 6 µM; CHO 5-HT1E Ga15 NFAT-bla reporter, FRET, antagonist; 0.99% of 65,000 active;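 active = inhibition above a set limit, the mean inhibition across every tested compound plus 3 SD, cut at about 29% in these data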;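 note: signal is the 460 over 535 nm emission ratio of beta-lactamase substrate; 0% = agonist plus DMSO wells and 100% = wells without agonist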
Active calls of the source: *; · = no result given.

SMILES	5-HT1A blocker	E coli RNAP	S1P3 agonist	HTR1E agonist	HTR1A agonist	HTR1E antagonist
CCC1(C)Cc2ccccc2/C(=C/C(=O)N2CCCCC2)N1 (centres undefined)	22	3	0	-1	-3	3
Cc1ccc(O)c(C(=O)c2cnc3c(c2)CN(CCC(C)C)C(=O)N3)c1	23	5	0	8	0	10
Cn1c(C(=O)N(Cc2ccccc2)Cc2cccs2)cc2sccc21	43*	8	-1	0	0	9
Cc1[nH]c2ccccc2c1C(O)CN1CCN(c2cccc(C(F)(F)F)c2)CC1 (centres undefined)	37	-4	-2	14*	46*	11
COC(=O)c1sc(NC(=O)COc2ccccc2OC)nc1C	-15	3	-1	1	-2	-11
Cc1onc(-c2ccccc2Cl)c1C(=O)N1CCN(c2cccc(Cl)c2)CC1	30	4	-1	1	1	29*
CC1=C(C(=O)OC2CCCCC2)C(c2ccc(C)o2)C2=C(CCCC2=O)N1 (centres undefined)	25	3	-2	0	-2	30*
COc1ccc(OC)c(C2=Nn3c(nnc3-c3ccncc3)SC2)c1	-10	2	·	1	3	16
Cc1cc(N)n(-c2ccccc2)n1	·	3	·	·	·	·
CC(C)c1nc2sc3c(NCc4ccco4)ncnc3c2c2c1COC(C)(C)C2	18	9	·	0	9	56*
C=CCN1C(=O)/C(=C2\SC(N3CCOCC3)=NC2=O)c2cc(Br)ccc21	-1	7	-2	1	-1	2
c1ccc(-c2nnc3n2N=C(c2ccc4c(c2)OCO4)CS3)nc1	·	7	-1	-1	-1	2
CC(C)CCn1c(CN2CCN(C(=O)c3ccco3)CC2)nc2c1c(=O)n(C)c(=O)n2C	1	11	0	1	57*	1
OCCOCCn1c(-c2ccccc2)nc(=S)c2c1CCCC2	-6	-3	0	1	-2	8
CC(CN1CCOCC1)OC(=O)c1ccccc1Br (centres undefined)	-4	1	-1	0	-1	-7
O=C(COc1ccc(Cl)cc1Cl)Nc1noc2ccccc12	-10	-4	-1	0	-2	7
CCCCOc1ccc(-c2nnn(CC(=O)NCc3ccco3)n2)cc1	35	6	-1	0	-3	29*
O=C(O)CCC(=O)Nc1nnc(C(F)(F)F)s1	-4	0	-2	-1	-2	8
COCCn1c(COc2ccc(Cl)cc2)nnc1SCC(N)=O	5	9	-1	0	2	-2
Cc1c(C(=O)O)c(-c2ccccc2)nn1-c1ccccc1	-2	14	-1	0	0	-2
COc1ccccc1C(=O)N1CCc2ccccc21	7	6	0	20*	-4	-1
NC(=O)c1c(NC(=O)c2cccs2)sc2c1CCCCCC2	-3	9	0	11*	0	-15
COc1ccc(-c2nc(C#N)c(NCc3ccc(F)cc3)o2)cc1OC	3	0	0	1	0	30*
COc1cc(NC(=O)Cc2ccc(Cl)cc2)ccc1NC(=O)c1ccco1	-4	9	0	2	3	-4
CC(C)Oc1ccc(C(=O)Nc2ccc(N3CCCC3)cc2)cc1	3	5	-2	2	50*	-13
SMILES	5-HT1A blocker	E coli RNAP	S1P3 agonist	HTR1E agonist	HTR1A agonist	HTR1E antagonist
CCNc1nc(NCC)n2c(SCc3ccc(F)cc3)nnc2n1	7	-5	-2	0	-1	10
CCOc1ccc(CCNC(=O)CN2CCN(Cc3ccccc3C)C2=O)cc1OCC	-8	-1	-1	-1	47*	-2
CCn1cnc2sc(C(=O)N(Cc3ccc(N(C)C)cc3)Cc3ccco3)c(C)c2c1=O	-6	-6	-1	0	2	40*
Cc1ccc(-c2nnc3n2N=C(c2ccccc2)CS3)cc1	5	2	-1	1	-1	45*
COc1ccc(C(=O)OCCNC(=O)c2c(Cl)nc3ccccn23)cc1	4	-5	0	1	5	35*
COC(=O)c1cc(OC)c(OC)cc1NC(=O)C1CCC(=O)N1S(=O)(=O)c1ccc(C)cc1 (centres undefined)	15	-1	-1	0	3	36*
CCOC(=O)CC(/C(C)=N\O)c1ccccc1 (centres undefined)	17	-3	-1	40*	-2	7
N#CCSc1nnc(-c2ccccc2)c(-c2ccccc2)n1	-7	11	6.3*	0	0	2
O=C(CSc1nnnn1-c1ccccc1)Nc1nsc(-c2ccc(Cl)cc2)n1	50*	1	0	1	0	-11
COc1cccc2sc(Nc3nc(-c4ccccn4)cs3)nc12	66*	6	-2	3	-2	69*
COc1cccc2cc(C(=O)N3CCc4ccccc43)c(=O)oc12	-12	5	-1	-1	-4	-8
COc1ccc(NC(=O)C2CCN(Cc3cnn(-c4ccccc4)c3-n3cccc3)CC2)cc1OC	13	4	·	0	-2	1
CC(C)c1nnc(NC(=O)Cn2nc(-c3ccc4c(c3)OCCO4)ccc2=O)s1	-1	1	1	14*	-2	0
CC1(C)Cc2c(c(=S)nc(-c3ccccc3)n2CCOCCO)CO1	-20	2	·	18*	0	7
CC(C)N(Cc1nc(-c2ccccc2)no1)C(=O)c1ccc(Cl)cc1	8	0	0	0	-2	9
CCc1cc(C=C(Cl)Cl)oc(=O)c1C	8	·	-2	-1	-1	13
c1ccc2c(CC3=NCCN3)cccc2c1	·	5	-1	9.2*	4	-19
N#Cc1cc2c(=O)n3ccccc3nc2n(Cc2cccnc2)c1=N	7	-3	·	-1	-1	-1
c1cc2c(cc1C1=Nn3c(nnc3C3CCCCC3)SC1)OCO2	·	3	-2	-2	1	32*
Fc1cccc(-c2cc3nc4c(c(N5CCOCC5)n3n2)CCCC4)c1	21	8	0	-1	-2	30*
CCOC(=O)c1cc2sccc2n1CC(=O)N1CCc2ccccc21	25	4	·	1	-1	44*
N#Cc1nc(COc2ccc(Cl)cc2Cl)oc1N1CCOCC1	4	1	0	0	0	2
OCc1cn(-c2ccccc2)nc1-c1cccnc1	0	-3	-1	0	-1	21
